From ChEMBL document CHEMBL5357047, “The development of thymol-isatin hybrids as broad-spectrum antibacterial agents with potent anti-MRSA activity” (RSC Med Chem, 2024)
Converted amounts (≈) assume the structure as drawn.

Columns and labels:
Klebsiella pneumoniae [1] = test: Antibacterial activity against clinically isolated Klebsiella pneumoniae RBRJ019 assessed as inhibition of bacterial growth at 50 uM measured after 48 hrs by agar well diffusion method; assay type: functional; conditions: read-out: IZ
Klebsiella pneumoniae [2] = test: Antibacterial activity against Klebsiella pneumoniae MTCC 109 assessed as inhibition of bacterial growth at 50 uM measured after 48 hrs by agar well diffusion method; assay type: functional; conditions: read-out: IZ
Staphylococcus aureus [3] = test: Bactericidal activity against clinically isolated Methicillin-resistant Staphylococcus aureus assessed as inhibition of bacterial growth measured after 48 hrs by agar plate method; assay type: functional
Staphylococcus aureus [4] = test: Antibacterial activity against clinically isolated Staphylococcus aureus RBRJ010 assessed as inhibition of bacterial growth at 50 uM measured after 48 hrs by agar well diffusion method; assay type: functional; conditions: read-out: IZ
Escherichia coli [5] = test: Antibacterial activity against clinically isolated Escherichia coli RBRJ005 assessed as inhibition of bacterial growth at 50 uM measured after 48 hrs by agar well diffusion method; assay type: functional; conditions: read-out: IZ
Pseudomonas aeruginosa = test: Antibacterial activity against Pseudomonas aeruginosa MTCC 424 assessed as inhibition of bacterial growth at 50 uM measured after 48 hrs by agar well diffusion method; assay type: functional; conditions: read-out: IZ
Staphylococcus aureus [6] = test: Antibacterial activity against Staphylococcus aureus MTCC 740 assessed as inhibition of bacterial growth at 50 uM measured after 48 hrs by agar well diffusion method; assay type: functional; conditions: read-out: IZ
Enterobacter cloacae = test: Antibacterial activity against clinically isolated Enterobacter cloacae RBRJ017 assessed as inhibition of bacterial growth at 50 uM measured after 48 hrs by agar well diffusion method; assay type: functional; conditions: read-out: IZ
Escherichia coli [7] = test: Antibacterial activity against Escherichia coli MTCC 119 assessed as inhibition of bacterial growth at 50 uM measured after 48 hrs by agar well diffusion method; assay type: functional; conditions: read-out: IZ
Staphylococcus aureus [8] = test: Bactericidal activity against Staphylococcus aureus MTCC 740 assessed as inhibition of bacterial growth measured after 48 hrs by agar plate method; assay type: functional
How it was run: (§1)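 MBC: aliquots from microdilution wells without colour change subcultured on drug-free Mueller Hinton agar, 48 h at 37 °C aerobically. MBC is the lowest concentration with no visible growth. Triplicate.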

Staphylococcus aureus [9] = test: Bactericidal activity against Methicillin-resistant Staphylococcus aureus ATCC 33591 assessed as inhibition of bacterial growth measured after 48 hrs by agar plate method; assay type: functional; how it was run: as §1
Staphylococcus aureus [10] = test: Antibacterial activity against clinically isolated Staphylococcus aureus RBRJ010 assessed as inhibition of bacterial growth measured after 48 hrs by broth microdilution method; assay type: functional
[11] = system: Staphylococcus epidermidis; test: Antibacterial activity against Staphylococcus epidermidis MTCC 435 assessed as inhibition of bacterial growth at 50 uM measured after 48 hrs by agar well diffusion method; assay type: functional; conditions: read-out: IZ
Enterococcus faecalis [12] = test: Antibacterial activity against Enterococcus faecalis MTCC 439 assessed as inhibition of bacterial growth at 50 uM measured after 48 hrs by agar well diffusion method; assay type: functional; conditions: read-out: IZ
Klebsiella pneumoniae [13] = test: Antibacterial activity against clinically isolated Klebsiella pneumoniae RBRJ024 assessed as inhibition of bacterial growth at 50 uM measured after 48 hrs by agar well diffusion method; assay type: functional; conditions: read-out: IZ
Staphylococcus aureus [14] = test: Antibacterial activity against clinically isolated Methicillin-resistant Staphylococcus aureus assessed as inhibition of bacterial growth measured after 48 hrs by broth microdilution method; assay type: functional
Acinetobacter baumannii = test: Antibacterial activity against clinically isolated Acinetobacter baumannii RBRJ027 assessed as inhibition of bacterial growth at 50 uM measured after 48 hrs by agar well diffusion method; assay type: functional; conditions: read-out: IZ
Staphylococcus aureus [15] = test: Bactericidal activity against clinically isolated Staphylococcus aureus RBRJ010 assessed as inhibition of bacterial growth measured after 48 hrs by agar plate method; assay type: functional
How it was run: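 MBC: 10 μL from wells showing no INT colour change after broth microdilution subcultured on drug-free Mueller Hinton agar, 48 h at 37 °C aerobically; lowest concentration with no visible growth taken as MBC (μM). Triplicate.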

Staphylococcus aureus [16] = test: Antibacterial activity against Staphylococcus aureus MTCC 740 assessed as inhibition of bacterial growth measured after 48 hrs by broth microdilution method; assay type: functional
Enterococcus faecalis [17] = test: Antibacterial activity against clinically isolated Enterococcus faecalis RBRJ015 assessed as inhibition of bacterial growth at 50 uM measured after 48 hrs by agar well diffusion method; assay type: functional; conditions: read-out: IZ
Staphylococcus aureus [18] = test: Antibacterial activity against clinically isolated Methicillin-resistant Staphylococcus aureus assessed as inhibition of bacterial growth at 50 uM measured after 48 hrs by agar well diffusion method; assay type: functional; conditions: read-out: IZ
Escherichia coli [19] = test: Antibacterial activity against clinically isolated Escherichia coli RBRJ013 assessed as inhibition of bacterial growth at 50 uM measured after 48 hrs by agar well diffusion method; assay type: functional; conditions: read-out: IZ
Staphylococcus aureus [20] = test: Antibacterial activity against Methicillin-resistant Staphylococcus aureus ATCC 33591 assessed as inhibition of bacterial growth measured after 48 hrs by broth microdilution method; assay type: functional
Staphylococcus aureus [21] = test: Antibacterial activity against Methicillin-resistant Staphylococcus aureus ATCC 33591 assessed as inhibition of bacterial growth at 50 uM measured after 48 hrs by agar well diffusion method; assay type: functional; conditions: read-out: IZ
How it was run: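 Agar well diffusion on Mueller Hinton agar seeded with bacteria at 0.5 McFarland. […] Incubated 48 h at 37 °C aerobically; zone of inhibition diameter (mm) measured. Triplicate.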

[22] = Selectivity index, ratio of IC50 for cytotoxicity against mouse L929 cells to MIC for antibacterial activity against clinically isolated Methicillin-resistant Staphylococcus aureus; assay type: toxicity, cell-based; conditions: read-out: Selectivity Index
[23] = Cytotoxicity against mouse L929 cells assessed as reduction in cell viability measured after 72 hrs by MTT assay; assay type: toxicity, cell-based
How it was run: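 L929 cells (ATCC) grown in DMEM with 10% FBS and penicillin/streptomycin at 37 °C, 5% CO2; seeded at 5 × 10^3 cells per well and exposed to serial dilutions for 72 h, paclitaxel as positive control. MTT (5 mg mL−1), formazan dissolved in DMSO, absorbance at 490 nm; viability relative to control after blank subtraction; IC50 in μM.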

SMILES	zone of inhibition at 50 µM (Klebsiella pneumoniae [1]) [mm]	zone of inhibition at 50 µM (Klebsiella pneumoniae [2]) [mm]	MBC (Staphylococcus aureus [3]) [µM]	zone of inhibition at 50 µM (Staphylococcus aureus [4]) [mm]	zone of inhibition at 50 µM (Escherichia coli [5]) [mm]	zone of inhibition at 50 µM (Pseudomonas aeruginosa) [mm]	zone of inhibition at 50 µM (Staphylococcus aureus [6]) [mm]	zone of inhibition at 50 µM (Enterobacter cloacae) [mm]	zone of inhibition at 50 µM (Escherichia coli [7]) [mm]	MBC (Staphylococcus aureus [8]) [µM]	MBC (Staphylococcus aureus [9]) [µM]	zone of inhibition at 50 µM [11] [mm]	zone of inhibition at 50 µM (Enterococcus faecalis [12]) [mm]	zone of inhibition at 50 µM (Klebsiella pneumoniae [13]) [mm]	MIC (Staphylococcus aureus [14]) [µM]	zone of inhibition at 50 µM (Acinetobacter baumannii) [mm]	zone of inhibition at 50 µM (Enterococcus faecalis [17]) [mm]	zone of inhibition at 50 µM (Staphylococcus aureus [18]) [mm]	zone of inhibition at 50 µM (Escherichia coli [19]) [mm]	zone of inhibition at 50 µM (Staphylococcus aureus [21]) [mm]	other results
COc1ccc2c(c1)C(=O)C(=O)N2CCCn1cc(COc2cc(C)ccc2C(C)C)nn1	18.1	17.3	7.8 (≈ 3.5 µg/mL)	23.3	17.2	16.4	25.3	13.5	16.5	125 (≈ 56.1 µg/mL)	15.6 (≈ 7 µg/mL)	15.7	12.6	17.6	3.9 (≈ 1.75 µg/mL)	12.3	11.3	25.1	15.4	25.3	MIC (Staphylococcus aureus [10]): 15.6 µM (≈ 7 µg/mL); MBC (Staphylococcus aureus [15]): 31.2 µM (≈ 14 µg/mL); MIC (Staphylococcus aureus [16]): 62.5 µM (≈ 28 µg/mL); MIC (Staphylococcus aureus [20]): 7.8 µM (≈ 3.5 µg/mL)
Cc1ccc(C(C)C)c(OCc2cn(CCN3C(=O)C(=O)c4cc(C)ccc43)nn2)c1	15.4	16.6		21.2	12.7	11.3	18.2	14.2	17.1			19.6	14.3	15.7		12.7	16.3	16.2	11.4	16	MIC (Staphylococcus aureus [10]): 31.2 µM (≈ 13.1 µg/mL); MBC (Staphylococcus aureus [15]): 62.5 µM (≈ 26.2 µg/mL)
Cc1ccc(C(C)C)c(OCc2cn(CCCN3C(=O)C(=O)c4cc(I)ccc43)nn2)c1	11.3	12.3	125 (≈ 68 µg/mL)	19	12.3	11.6	20.2	13.7	13.2	125 (≈ 68 µg/mL)	125 (≈ 68 µg/mL)	14.2	11.7	12.7	62.5 (≈ 34 µg/mL)	11.5	11.1	20.2	11.2	20.5	MIC (Staphylococcus aureus [16]): 31.2 µM (≈ 17 µg/mL); MIC (Staphylococcus aureus [20]): 62.5 µM (≈ 34 µg/mL)
Cc1ccc(C(C)C)c(OCc2cn(CCCN3C(=O)C(=O)c4cc(Cl)ccc43)nn2)c1	15.1	14.3	62.5 (≈ 28.3 µg/mL)	21.2	15.2	13.3	22.1	15.7	14.2	31.2 (≈ 14.1 µg/mL)	125 (≈ 56.6 µg/mL)	18.2	14.2	14.8	31.2 (≈ 14.1 µg/mL)	13.2	14.1	21.3	15.5	20.5	selectivity ratio [22]: 4; MIC (Staphylococcus aureus [10]): 15.6 µM (≈ 7.07 µg/mL); MBC (Staphylococcus aureus [15]): 31.2 µM (≈ 14.1 µg/mL); MIC (Staphylococcus aureus [16]): 15.6 µM (≈ 7.07 µg/mL); IC50 at 72 h [23]: 125 µM; MIC (Staphylococcus aureus [20]): 62.5 µM (≈ 28.3 µg/mL)
Cc1ccc(C(C)C)c(OCc2cn(CCCN3C(=O)C(=O)c4cc(Br)ccc43)nn2)c1	13.2	14.3	62.5 (≈ 31.1 µg/mL)	19.3	15.4	11.4	21.2	14.2	14.1	62.5 (≈ 31.1 µg/mL)	125 (≈ 62.2 µg/mL)	17.2	12.1	13.3	31.2 (≈ 15.5 µg/mL)	11.2	12.2	21.2	15.5	21.5	MIC (Staphylococcus aureus [16]): 31.2 µM (≈ 15.5 µg/mL); MIC (Staphylococcus aureus [20]): 62.5 µM (≈ 31.1 µg/mL)
